In the M2OR odorant receptor database:
Residue numbers refer to the chain shown, from its start.

Legend:
Settings in all cases: stereoisomer not certain
OR11H12 (Homo sapiens) = biological target: T1, OR11H12 (Homo sapiens) (UniProt B2RN74)
T1 sequence (whole entry): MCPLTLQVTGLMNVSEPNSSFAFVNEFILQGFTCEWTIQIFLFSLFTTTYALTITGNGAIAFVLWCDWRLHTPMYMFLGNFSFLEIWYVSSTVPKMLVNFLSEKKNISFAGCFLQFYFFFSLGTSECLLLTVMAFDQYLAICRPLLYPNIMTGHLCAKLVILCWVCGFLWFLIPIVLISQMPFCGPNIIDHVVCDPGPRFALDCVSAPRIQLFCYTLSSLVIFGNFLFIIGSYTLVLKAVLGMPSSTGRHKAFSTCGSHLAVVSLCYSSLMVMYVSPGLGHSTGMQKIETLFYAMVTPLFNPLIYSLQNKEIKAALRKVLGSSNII
Summary of the method: (§1)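 Transient luciferase assays in mammalian cell lines were common, though methods varied by source. The values come from published papers and their supplementary material, with extra details from the original authors when needed. Responsive refers to a measured signal the original authors judged statistically different from baseline, and non-responsive (inactive) to the remainder.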

OR11H2 (Homo sapiens) = biological target: T2, OR11H2 (Homo sapiens) (UniProt Q8NH07)
T2 sequence (whole entry): T1 sequence (whole entry) with Q7H, T33S, T49I, W68R, C156Y, M181K, R199L, S269P
Summary of the method: as §1

OR11H4 (Homo sapiens) = biological target: T3, OR11H4 (Homo sapiens) (UniProt Q8NGC9)
T3 sequence (whole entry): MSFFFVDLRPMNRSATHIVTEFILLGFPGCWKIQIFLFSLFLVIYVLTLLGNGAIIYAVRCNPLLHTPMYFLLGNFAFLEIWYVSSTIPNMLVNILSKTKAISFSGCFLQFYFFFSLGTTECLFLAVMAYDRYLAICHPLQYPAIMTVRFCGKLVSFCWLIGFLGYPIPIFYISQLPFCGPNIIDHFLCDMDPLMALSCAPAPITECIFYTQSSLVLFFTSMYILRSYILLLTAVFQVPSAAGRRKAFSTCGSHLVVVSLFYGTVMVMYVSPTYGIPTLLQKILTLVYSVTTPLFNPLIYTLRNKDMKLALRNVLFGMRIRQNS
Summary of the method: as §1

OR11H6 (Homo sapiens) = biological target: T4, OR11H6 (Homo sapiens) (UniProt Q8NGC7)
T4 sequence (whole entry): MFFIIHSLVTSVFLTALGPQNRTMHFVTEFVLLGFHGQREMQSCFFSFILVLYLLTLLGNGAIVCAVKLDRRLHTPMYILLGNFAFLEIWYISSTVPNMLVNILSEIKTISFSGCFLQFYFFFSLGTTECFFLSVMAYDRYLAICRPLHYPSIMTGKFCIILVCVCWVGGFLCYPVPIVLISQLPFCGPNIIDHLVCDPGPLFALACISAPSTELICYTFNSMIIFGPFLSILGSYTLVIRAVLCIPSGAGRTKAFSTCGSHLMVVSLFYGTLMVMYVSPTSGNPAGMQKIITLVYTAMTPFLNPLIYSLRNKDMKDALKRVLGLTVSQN
Summary of the method: as §1

OR11H7 (Homo sapiens) = OR11H7 (Homo sapiens) (UniProt Q8NGC8)
Chain of OR11H7 (Homo sapiens) (Q8NGC8 whole entry): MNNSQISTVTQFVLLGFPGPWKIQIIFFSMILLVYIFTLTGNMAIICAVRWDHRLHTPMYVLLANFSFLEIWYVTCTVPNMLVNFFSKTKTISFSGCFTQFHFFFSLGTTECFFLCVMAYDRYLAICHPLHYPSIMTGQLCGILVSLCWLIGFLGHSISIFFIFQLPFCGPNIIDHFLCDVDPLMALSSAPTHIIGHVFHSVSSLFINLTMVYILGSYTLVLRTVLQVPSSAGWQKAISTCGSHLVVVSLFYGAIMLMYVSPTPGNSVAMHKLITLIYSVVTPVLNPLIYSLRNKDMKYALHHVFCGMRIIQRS
Summary of the method: as §1

OR11L1 (Homo sapiens) = biological target: T5, OR11L1 (Homo sapiens) (UniProt Q8NGX0)
T5 sequence (whole entry): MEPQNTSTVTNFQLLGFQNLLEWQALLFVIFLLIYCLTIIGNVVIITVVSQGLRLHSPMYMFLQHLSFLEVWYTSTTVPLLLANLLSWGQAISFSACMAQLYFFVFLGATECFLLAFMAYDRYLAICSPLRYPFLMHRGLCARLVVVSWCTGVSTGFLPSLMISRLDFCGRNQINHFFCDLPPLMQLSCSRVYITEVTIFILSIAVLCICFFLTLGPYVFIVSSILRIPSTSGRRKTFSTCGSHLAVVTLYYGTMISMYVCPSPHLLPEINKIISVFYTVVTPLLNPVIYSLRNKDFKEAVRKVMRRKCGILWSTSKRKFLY
Summary of the method: as §1

OR12D1 (Homo sapiens) = OR12D1 (Homo sapiens) (UniProt P0DN82)
Chain of OR12D1 (Homo sapiens) (P0DN82 as listed by the source): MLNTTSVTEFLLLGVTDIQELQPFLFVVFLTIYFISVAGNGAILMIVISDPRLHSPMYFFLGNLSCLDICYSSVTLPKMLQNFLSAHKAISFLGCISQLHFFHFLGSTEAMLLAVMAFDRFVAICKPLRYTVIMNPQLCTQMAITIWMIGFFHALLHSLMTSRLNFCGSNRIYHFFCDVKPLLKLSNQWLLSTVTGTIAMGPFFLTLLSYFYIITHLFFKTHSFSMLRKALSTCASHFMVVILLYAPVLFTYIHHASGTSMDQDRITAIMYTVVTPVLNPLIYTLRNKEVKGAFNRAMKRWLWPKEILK
Summary of the method: as §1

OR12D2 (Homo sapiens) = biological target: T6, OR12D2 (Homo sapiens) (UniProt P58182)
T6 sequence (whole entry): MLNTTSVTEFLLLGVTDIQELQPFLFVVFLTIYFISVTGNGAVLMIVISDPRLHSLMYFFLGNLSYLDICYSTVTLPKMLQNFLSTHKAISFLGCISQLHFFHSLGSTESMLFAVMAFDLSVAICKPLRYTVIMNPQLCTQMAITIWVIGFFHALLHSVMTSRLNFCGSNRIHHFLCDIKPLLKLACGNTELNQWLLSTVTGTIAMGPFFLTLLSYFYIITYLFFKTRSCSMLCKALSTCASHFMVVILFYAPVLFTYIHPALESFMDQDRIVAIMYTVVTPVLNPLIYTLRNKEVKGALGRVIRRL
Summary of the method: as §1

OR12D3 (Homo sapiens) = biological target: T7, OR12D3 (Homo sapiens) (UniProt Q9UGF7)
T7 sequence (whole entry): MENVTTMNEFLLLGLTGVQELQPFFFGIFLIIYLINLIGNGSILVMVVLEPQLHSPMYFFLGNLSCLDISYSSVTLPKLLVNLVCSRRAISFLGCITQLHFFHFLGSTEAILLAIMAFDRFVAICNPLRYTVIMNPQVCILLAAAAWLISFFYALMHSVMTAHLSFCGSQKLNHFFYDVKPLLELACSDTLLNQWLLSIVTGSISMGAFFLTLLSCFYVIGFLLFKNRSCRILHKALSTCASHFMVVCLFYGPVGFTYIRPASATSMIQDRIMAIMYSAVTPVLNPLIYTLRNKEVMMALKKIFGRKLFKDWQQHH
Summary of the method: as §1

OR13A1 (Homo sapiens) = biological target: T8, OR13A1 (Homo sapiens) (UniProt Q8NGR1)
T8 sequence (whole entry): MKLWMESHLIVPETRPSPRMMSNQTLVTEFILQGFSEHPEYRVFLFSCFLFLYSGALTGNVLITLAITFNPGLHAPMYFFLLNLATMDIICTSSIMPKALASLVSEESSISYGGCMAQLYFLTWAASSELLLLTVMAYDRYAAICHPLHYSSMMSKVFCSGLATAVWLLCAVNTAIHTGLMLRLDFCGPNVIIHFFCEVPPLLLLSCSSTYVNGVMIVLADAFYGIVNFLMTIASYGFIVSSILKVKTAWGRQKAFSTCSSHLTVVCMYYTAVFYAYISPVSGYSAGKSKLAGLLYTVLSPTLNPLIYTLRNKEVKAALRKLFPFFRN
Summary of the method: as §1

OR13C2 (Homo sapiens) = biological target: T9, OR13C2 (Homo sapiens) (UniProt Q8NGS9)
T9 sequence (whole entry): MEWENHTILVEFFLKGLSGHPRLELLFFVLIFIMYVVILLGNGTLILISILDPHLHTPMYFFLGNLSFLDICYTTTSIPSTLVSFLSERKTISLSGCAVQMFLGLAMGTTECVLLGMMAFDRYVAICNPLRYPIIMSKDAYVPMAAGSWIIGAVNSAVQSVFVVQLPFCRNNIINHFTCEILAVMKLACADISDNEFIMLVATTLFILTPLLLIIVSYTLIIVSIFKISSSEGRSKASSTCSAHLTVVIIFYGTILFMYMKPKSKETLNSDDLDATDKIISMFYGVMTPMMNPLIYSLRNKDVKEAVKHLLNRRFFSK
Summary of the method: as §1

OR13C3 (Homo sapiens) = biological target: T10, OR13C3 (Homo sapiens) (UniProt Q8NGS6)
T10 sequence (whole entry): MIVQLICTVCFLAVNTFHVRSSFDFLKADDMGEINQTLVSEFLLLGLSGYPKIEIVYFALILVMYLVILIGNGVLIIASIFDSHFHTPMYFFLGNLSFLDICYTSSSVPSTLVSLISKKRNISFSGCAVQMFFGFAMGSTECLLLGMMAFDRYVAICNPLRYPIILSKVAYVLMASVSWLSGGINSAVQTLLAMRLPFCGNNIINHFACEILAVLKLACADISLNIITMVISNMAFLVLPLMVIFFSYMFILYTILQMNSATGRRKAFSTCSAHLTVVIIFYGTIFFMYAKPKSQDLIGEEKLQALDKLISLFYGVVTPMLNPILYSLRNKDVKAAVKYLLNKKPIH
Summary of the method: as §1

OR13C4 (Homo sapiens) = biological target: T11, OR13C4 (Homo sapiens) (UniProt Q8NGS5)
T11 sequence (whole entry): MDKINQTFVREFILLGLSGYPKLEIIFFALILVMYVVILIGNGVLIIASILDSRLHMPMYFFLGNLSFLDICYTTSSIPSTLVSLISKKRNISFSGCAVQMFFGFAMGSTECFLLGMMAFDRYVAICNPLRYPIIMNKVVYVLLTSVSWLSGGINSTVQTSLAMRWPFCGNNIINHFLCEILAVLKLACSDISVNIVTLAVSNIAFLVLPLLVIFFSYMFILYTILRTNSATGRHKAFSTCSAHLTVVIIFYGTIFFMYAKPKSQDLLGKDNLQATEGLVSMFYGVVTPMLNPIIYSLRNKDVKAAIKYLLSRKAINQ
Summary of the method: as §1

OR13C5 (Homo sapiens) = biological target: T12, OR13C5 (Homo sapiens) (UniProt Q8NGS8)
T12 sequence (whole entry): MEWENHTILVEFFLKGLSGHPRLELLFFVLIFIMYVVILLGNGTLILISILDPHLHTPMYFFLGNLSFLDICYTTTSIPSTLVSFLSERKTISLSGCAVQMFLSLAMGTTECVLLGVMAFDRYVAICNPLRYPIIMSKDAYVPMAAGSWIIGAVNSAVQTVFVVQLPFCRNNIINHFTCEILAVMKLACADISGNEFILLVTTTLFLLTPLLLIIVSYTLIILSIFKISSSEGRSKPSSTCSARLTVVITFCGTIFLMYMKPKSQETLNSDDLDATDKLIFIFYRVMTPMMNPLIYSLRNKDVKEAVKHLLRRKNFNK
Summary of the method: as §1

OR13C7 (Homo sapiens) = OR13C7 (Homo sapiens) (UniProt P0DN81)
Chain of OR13C7 (Homo sapiens) (P0DN81 whole entry): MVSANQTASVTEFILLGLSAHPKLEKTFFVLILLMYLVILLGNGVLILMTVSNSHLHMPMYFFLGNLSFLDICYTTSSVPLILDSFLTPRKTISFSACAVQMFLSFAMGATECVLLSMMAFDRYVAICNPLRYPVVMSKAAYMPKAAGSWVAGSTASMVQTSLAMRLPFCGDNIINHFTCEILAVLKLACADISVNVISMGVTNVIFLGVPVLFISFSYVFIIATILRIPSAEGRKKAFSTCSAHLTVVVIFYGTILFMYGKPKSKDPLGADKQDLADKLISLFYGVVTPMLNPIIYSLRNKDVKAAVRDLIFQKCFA
Summary of the method: as §1

OR13C8 (Homo sapiens) = biological target: T13, OR13C8 (Homo sapiens) (UniProt Q8NGS7)
T13 sequence (whole entry): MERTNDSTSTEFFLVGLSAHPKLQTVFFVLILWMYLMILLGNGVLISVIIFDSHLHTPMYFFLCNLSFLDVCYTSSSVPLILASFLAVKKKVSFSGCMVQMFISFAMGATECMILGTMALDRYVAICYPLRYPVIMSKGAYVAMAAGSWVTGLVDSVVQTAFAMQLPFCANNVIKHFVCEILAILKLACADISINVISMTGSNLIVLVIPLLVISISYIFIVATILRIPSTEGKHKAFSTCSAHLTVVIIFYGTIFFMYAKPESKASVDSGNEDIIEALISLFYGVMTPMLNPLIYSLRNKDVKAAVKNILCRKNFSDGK
Summary of the method: as §1

OR13C9 (Homo sapiens) = biological target: T14, OR13C9 (Homo sapiens) (UniProt Q8NGT0)
T14 sequence (whole entry): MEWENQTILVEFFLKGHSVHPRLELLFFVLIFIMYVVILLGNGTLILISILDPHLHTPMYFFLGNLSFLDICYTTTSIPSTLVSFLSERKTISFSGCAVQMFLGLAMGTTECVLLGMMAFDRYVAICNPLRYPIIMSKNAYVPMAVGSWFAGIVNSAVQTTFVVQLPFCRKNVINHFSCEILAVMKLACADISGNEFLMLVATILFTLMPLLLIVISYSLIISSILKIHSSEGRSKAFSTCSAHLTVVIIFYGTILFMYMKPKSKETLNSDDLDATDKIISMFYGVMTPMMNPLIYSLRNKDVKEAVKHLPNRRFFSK
Summary of the method: as §1

OR13D1 (Homo sapiens) = biological target: T15, OR13D1 (Homo sapiens) (UniProt Q8NGV5)
T15 sequence (whole entry): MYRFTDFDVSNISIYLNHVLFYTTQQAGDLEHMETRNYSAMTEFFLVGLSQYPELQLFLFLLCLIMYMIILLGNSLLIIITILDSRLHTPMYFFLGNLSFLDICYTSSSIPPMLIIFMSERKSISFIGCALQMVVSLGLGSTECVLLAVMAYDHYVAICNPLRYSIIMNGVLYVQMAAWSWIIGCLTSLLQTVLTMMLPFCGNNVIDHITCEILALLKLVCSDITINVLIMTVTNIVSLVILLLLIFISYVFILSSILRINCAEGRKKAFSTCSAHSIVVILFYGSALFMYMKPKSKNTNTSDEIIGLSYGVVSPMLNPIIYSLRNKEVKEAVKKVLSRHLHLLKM
Summary of the method: as §1

OR13F1 (Homo sapiens) = biological target: T16, OR13F1 (Homo sapiens) (UniProt Q8NGS4)
T16 sequence (whole entry): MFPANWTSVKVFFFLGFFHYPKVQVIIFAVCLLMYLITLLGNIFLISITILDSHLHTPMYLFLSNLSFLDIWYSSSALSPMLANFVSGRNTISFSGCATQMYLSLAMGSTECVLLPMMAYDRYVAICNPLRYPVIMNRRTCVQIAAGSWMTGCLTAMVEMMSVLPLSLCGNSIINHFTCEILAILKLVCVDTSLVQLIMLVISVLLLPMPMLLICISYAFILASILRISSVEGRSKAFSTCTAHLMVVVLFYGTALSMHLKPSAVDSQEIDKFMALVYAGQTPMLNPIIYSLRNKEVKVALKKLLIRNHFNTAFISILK
Summary of the method: as §1

OR13G1 (Homo sapiens) = biological target: T17, OR13G1 (Homo sapiens) (UniProt Q8NGZ3)
T17 sequence (whole entry): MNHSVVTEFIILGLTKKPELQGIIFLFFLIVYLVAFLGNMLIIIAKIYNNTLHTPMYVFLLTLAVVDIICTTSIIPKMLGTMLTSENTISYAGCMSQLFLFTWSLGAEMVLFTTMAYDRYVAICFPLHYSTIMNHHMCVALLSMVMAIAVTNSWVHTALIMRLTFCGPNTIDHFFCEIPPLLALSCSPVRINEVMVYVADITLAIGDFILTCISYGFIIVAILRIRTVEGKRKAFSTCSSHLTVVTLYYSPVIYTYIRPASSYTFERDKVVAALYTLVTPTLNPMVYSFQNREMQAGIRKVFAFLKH
Summary of the method: as §1

Measured: odorant receptor agonist call;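 note: active if original authors judged signal statistically different from baseline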

CC1CCCCCCCCCCCCC(=O)C1 (stereo unspecified)
inactive: all assays above

CC1=C(O)C(=O)C(C)O1 (stereo unspecified)
not listed: OR11H7 (Homo sapiens) | OR12D1 (Homo sapiens) | OR13C7 (Homo sapiens)
inactive: all other assays above

CC1=NC(C)C(C)S1 (stereo unspecified)
not listed: OR11H7 (Homo sapiens) | OR12D1 (Homo sapiens) | OR13C7 (Homo sapiens)
inactive: all other assays above

Cc1cnc(C)c(C)n1
not listed: OR11H7 (Homo sapiens) | OR12D1 (Homo sapiens) | OR13C7 (Homo sapiens)
inactive: all other assays above
